According to ChEMBL document CHEMBL1208663, “Synthesis of 2-substituted-N-[4-(1-methyl-4,5-diphenyl-1H-imidazole-2-yl)phenyl]acetamide derivatives and evaluation of their anticancer activity” (Eur J Med Chem, 2010):
Converted amounts (≈) assume the structure as drawn. The source made the active and inactive calls. No cut-off for these calls is given here.

Tests used:
MCF7 [1] = experiment: Cytotoxicity against human MCF7 cells at 0.64 ug/ml after 24 hrs by MTT assay; assay type: functional
In short: (§1)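 MCF-7 cells grown in DMEM with 1 mM pyruvate, 10 µg/mL insulin, 10% FBS and penicillin/streptomycin at 37 °C, 5% CO2. Exposed 24 h to 0.64–80 µg/mL (DMSO stocks diluted in medium). MTT added, A540 measured. Percent viability relative to untreated cells; IC50 derived. Three experiments with four wells per concentration.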

MCF7 [2] = experiment: Cytotoxicity against human MCF7 cells at 16 ug/ml after 24 hrs by MTT assay; assay type: functional; in short: as §1
HT-29 [3] = experiment: Cytotoxicity against human HT-29 cells at 80 ug/ml after 24 hrs by MTT assay; assay type: functional
In short: (§2)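 HT-29 cells grown in McCoy's 5A with 10% FBS and penicillin/streptomycin at 37 °C, 5% CO2. Treated 24 h with 0.64, 1.6, 6.4, 16, 32 or 80 µg/mL (DMSO stock diluted in medium). MTT added, absorbance read at 540 nm. Viability taken relative to untreated control (100%); IC50 calculated. Four wells per concentration, three repeat experiments.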

HT-29 [4] = experiment: Cytotoxicity against human HT-29 cells at 16 ug/ml after 24 hrs by MTT assay; assay type: functional; in short: as §2
MCF7 [5] = experiment: Cytotoxicity against human MCF7 cells at 1.6 ug/ml after 24 hrs by MTT assay; assay type: functional; in short: as §1
HT-29 [6] = experiment: Cytotoxicity against human HT-29 cells after 24 hrs by MTT assay; assay type: functional, cell-based; conditions: HT-29, 24 h; in short: as §2
HT-29 [7] = experiment: Cytotoxicity against human HT-29 cells at 6.4 ug/ml after 24 hrs by MTT assay; assay type: functional; in short: as §2
HT-29 [8] = experiment: Cytotoxicity against human HT-29 cells at 0.64 ug/ml after 24 hrs by MTT assay; assay type: functional; in short: as §2
MCF7 [9] = experiment: Cytotoxicity against human MCF7 cells at 6.4 ug/ml after 24 hrs by MTT assay; assay type: functional; in short: as §1
HT-29 [10] = experiment: Cytotoxicity against human HT-29 cells at 1.6 ug/ml after 24 hrs by MTT assay; assay type: functional; in short: as §2
HT-29 [11] = experiment: Cytotoxicity against human HT-29 cells at 32 ug/ml after 24 hrs by MTT assay; assay type: functional; in short: as §2
MCF7 [12] = experiment: Cytotoxicity against human MCF7 cells after 24 hrs by MTT assay; assay type: functional, cell-based; conditions: MCF7, 24 h; in short: as §1
MCF7 [13] = experiment: Cytotoxicity against human MCF7 cells at 32 ug/ml after 24 hrs by MTT assay; assay type: functional; in short: as §1
MCF7 [14] = experiment: Cytotoxicity against human MCF7 cells at 80 ug/ml after 24 hrs by MTT assay; assay type: functional; in short: as §1
MCF7 [15] = experiment: Inhibition of DNA synthesis in human MCF7 cells by BrdU incorporation assay; assay type: functional, cell-based; conditions: TDE = time-dependent effect
In short: (§3)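 MCF-7 cells (DMEM, pyruvate, insulin, 10% FBS) seeded at 1 × 10^3 cells/mL. Treated at three concentrations for 24 h or 48 h at 37 °C against DMSO control. Labelled with BrdU for 2 h, fixed, then anti-BrdU-POD for 90 min. Colorimetric substrate read at 492 nm after blank subtraction. Triplicate wells, repeated three times.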

HT-29 [16] = experiment: Inhibition of DNA synthesis in human HT-29 cells by BrdU incorporation assay; assay type: functional, cell-based; conditions: TDE = time-dependent effect
In short: (§4)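 HT-29 cells (McCoy's 5A, 10% FBS) seeded at 1 × 10^3 cells/mL. Exposed to three concentrations for 24 h and 48 h at 37 °C, with DMSO solvent control. BrdU label for 2 h, then fixation and anti-BrdU-POD for 90 min. Substrate colour read at 492 nm with blank subtracted. Triplicate wells, three experiments.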

MCF7 [17] = experiment: Inhibition of DNA synthesis in human MCF7 cells after 48 hrs by BrdU incorporation assay; assay type: functional, cell-based; in short: as §3
HT-29 [18] = experiment: Induction of apoptosis in human HT-29 cells assessed as DNA fragmentation after 24 hrs by gel electrophoresis
HT-29 [19] = experiment: Inhibition of DNA synthesis in human HT-29 cells after 48 hrs by BrdU incorporation assay; assay type: functional, cell-based; in short: as §4

SMILES | Activity (MCF7 [1]) [%] | Activity (MCF7 [2]) [%] | Activity (HT-29 [3]) [%] | Activity (HT-29 [4]) [%] | Activity (MCF7 [5]) [%] | IC50 (HT-29 [6]) [µg/mL] | Activity (HT-29 [7]) [%] | Activity (HT-29 [8]) [%] | Activity (MCF7 [9]) [%] | Activity (HT-29 [10]) [%] | Activity (HT-29 [11]) [%] | IC50 (MCF7 [12]) [µg/mL] | Activity (MCF7 [13]) [%] | Activity (MCF7 [14]) [%] | inhibition (MCF7 [15]) | inhibition (HT-29 [16]) | inhibition (MCF7 [17]) | Activity (HT-29 [18]) | inhibition (HT-29 [19])
Cn1c(-c2ccc(NC(=O)CN3CCN(Cc4ccccc4)CC3)cc2)nc(-c2ccccc2)c1-c1ccccc1 | 7.2 | 28.3 | 54.5 | 37 | 13.3 | 65.5 (≈ 121 µM) | 26.8 | 15.5 | 23.8 | 26 | 40 | > 80 | 33.6 | 49.5 |  |  |  |  | 
Cn1c(-c2ccc(NC(=O)CCl)cc2)nc(-c2ccccc2)c1-c1ccccc1 | 3.4 | 15.2 | 76.1 | 23.7 | 4.3 | 28.7 (≈ 71.4 µM) | 15.1 | 7.2 | 14.2 | 14.4 | 53.2 | 42.6 (≈ 106 µM) | 42.8 | 70 |  |  |  |  | 
CN1CCN(CC(=O)Nc2ccc(-c3nc(-c4ccccc4)c(-c4ccccc4)n3C)cc2)CC1 | 1.1 | 30.1 | 53.1 | 33.7 | 2.9 | 35.5 (≈ 76.2 µM) | 28.8 | 18.8 | 28.6 | 27.4 | 49.1 | 76.5 (≈ 164 µM) | 46.2 | 50.3 |  |  |  |  | 
Cn1ccnc1SCC(=O)Nc1ccc(-c2nc(-c3ccccc3)c(-c3ccccc3)n2C)cc1 | 10.3 | 32.4 | 69.4 | 36.5 | 17.5 | 47.5 (≈ 99 µM) | 30.7 | 13.6 | 27.2 | 23.8 | 41.1 | 46.5 (≈ 97 µM) | 43.4 | 64 |  |  |  |  | 
Cn1c(-c2ccc(NC(=O)CSc3nc4ccccc4o3)cc2)nc(-c2ccccc2)c1-c1ccccc1 | 18.7 | 56 | 81.5 | 56.2 | 27.4 | 11 (≈ 21.3 µM) | 44.9 | 24.8 | 42.3 | 41 | 79.3 | 11.2 (≈ 21.7 µM) | 71.5 | 76.3 | tde | tde | Dose-dependent effect | inactive | Dose-dependent effect
CCN1CCN(CC(=O)Nc2ccc(-c3nc(-c4ccccc4)c(-c4ccccc4)n3C)cc2)CC1 | 4.7 | 32.8 | 51.2 | 28.4 | 14.6 | 75 (≈ 156 µM) | 17.2 | 7.4 | 16.4 | 13.9 | 38.8 | > 80 | 38.6 | 46.3 |  |  |  |  | 
Cn1nnnc1SCC(=O)Nc1ccc(-c2nc(-c3ccccc3)c(-c3ccccc3)n2C)cc1 | 21.9 | 63.7 | 89 | 72.5 | 34.3 | 1.6 (≈ 3.32 µM) | 60.6 | 38 | 55.9 | 49.8 | 84 | 4.5 (≈ 9.34 µM) | 77.5 | 77.7 | tde | tde | Dose-dependent effect | Active | Dose-dependent effect
Cc1nnc(SCC(=O)Nc2ccc(-c3nc(-c4ccccc4)c(-c4ccccc4)n3C)cc2)s1 | 35.1 | 74.9 | 90.5 | 83.3 | 37.5 | 2.7 (≈ 5.43 µM) | 73 | 34.8 | 67.8 | 39.9 | 87.1 | 3.2 (≈ 6.43 µM) | 83.4 | 85.2 | tde | tde | Dose-dependent effect | Active | Dose-dependent effect
Cn1c(-c2ccc(NC(=O)CSc3nc4ccccc4s3)cc2)nc(-c2ccccc2)c1-c1ccccc1 | 0.9 | 50.3 | 82.7 | 47.2 | 2.1 | 18 (≈ 33.8 µM) | 36.8 | 9.8 | 27 | 15.3 | 66 | 15.8 (≈ 29.7 µM) | 59 | 76.6 |  |  |  |  | 
Cn1c(-c2ccc(NC(=O)CSC3=NCCS3)cc2)nc(-c2ccccc2)c1-c1ccccc1 | 10.3 | 41.8 | 75.2 | 43.3 | 16.2 | 21 (≈ 43.3 µM) | 31 | 16.8 | 18.6 | 30.4 | 59.4 | 26.7 (≈ 55.1 µM) | 52.5 | 70 |  |  |  |  | 
Cn1c(-c2ccc(NC(=O)CN3CCN(c4ccccc4)CC3)cc2)nc(-c2ccccc2)c1-c1ccccc1 | 12.1 | 59.6 | 63.7 | 55.4 | 21.3 | 8.6 (≈ 16.3 µM) | 46.5 | 17.3 | 37.7 | 26 | 60.5 | 10.7 (≈ 20.3 µM) | 63.6 | 72.5 |  |  |  |  | 
CN(C)CCN1CCN(CC(=O)Nc2ccc(-c3nc(-c4ccccc4)c(-c4ccccc4)n3C)cc2)CC1 | 1.2 | 19.4 | 45.4 | 28.2 | 1.9 | > 80 | 12.2 | 3.1 | 11.1 | 8 | 29.8 | > 80 | 25.8 | 34.7 |  |  |  |  | 
Cn1cnnc1SCC(=O)Nc1ccc(-c2nc(-c3ccccc3)c(-c3ccccc3)n2C)cc1 | 33.1 | 61.2 | 88 | 59.1 | 42.8 | 10.7 (≈ 22.3 µM) | 43.1 | 32 | 59.2 | 40.8 | 86.1 | 3.2 (≈ 6.66 µM) | 89.2 | 89.3 | tde | tde | Dose-dependent effect | Active | Dose-dependent effect
Cn1c(-c2ccc(NC(=O)CN3CCN(Cc4ccc(Cl)cc4)CC3)cc2)nc(-c2ccccc2)c1-c1ccccc1 | 4.8 | 46.2 | 60.7 | 52.9 | 11.8 | 12 (≈ 20.8 µM) | 41.5 | 11.3 | 33.4 | 16.4 | 55.6 | 21 (≈ 36.4 µM) | 52.8 | 52.9 |  |  |  |  | 
